bCat nuc transl: modulators of beta-catenin nuclear translocation | HeLa beta-catenin nuclear translocation, immunofluorescence imaging | nuclear translocation activity, % at 5 µM | actives 0.3% (n = 190,000);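 active = nuclear translocation activity above 50% at 5 µM, with a well cell count of 50 or more; inconclusive = wells under 50 cells across six images, flagged as toxic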;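 also: per-cell ratio of nuclear to cytoplasmic median beta-catenin stain intensity; plate controls were DMSO negative control for no effect and GSK-3 inhibitor IX positive control for full effect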
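test system = HeLa cells, endogenous beta-catenin | dosing = single 5 µM dose plus 0.02–20 µM confirmation series | times = compound treatment 24 h, 37°C, 5% CO2 | technique = beta-catenin immunofluorescence imaging with DAPI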
Autophagy HCS: modulators of autophagy; MEF GFP-LC3 puncta imaging; test concentration mostly 10 µM; calls only at 10 µM (by protocol); actives 0.98% (n = 190,000); AID 463193;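 active = percentage of spot-positive cells more than 3 SD above its plate mean, without a fluorescence outlier flag or 80% toxicity; inconclusive = no clear call, values can overlap the other calls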;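 also: spot-positive cell cutoff set from DMSO-treated cells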
HSV replic up: HSV replication enhancement; maximum fold increase; AID 1956; actives 0.005% (n = 220,000); HSV replication augmentation in cells, fold increase; in the data active = maximum fold increase above about 1.5; inconclusive = no clear call, values can overlap the other calls; tested in PC3 cells
MT stabilize HCS: microtubule stabilization, imaging screen. HeLa tubulin immunostaining HCS, 24 h; share of cells brighter than vehicle mean+2SD. % tubulin-high responders, % at 10 µM. actives 0.83% (n = 200,000). AID 2205;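 active = plate Z-score above 3 for both tubulin-high and condensed-nucleus cell shares, with cell loss under 80%, at 10 µM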;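 also: anti alpha tubulin signal scored within the nucleus-defined area of each cell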
Furin inh: human furin inhibition | P09958 | purified furin, fluorogenic substrate cleavage | inhibition, % at 20 µM or 30 µM | actives 0.061% (n = 220,000) | AID 463115; in the data active = inhibition above about 25%
Target sequence (P09958 108-714 limits assumed): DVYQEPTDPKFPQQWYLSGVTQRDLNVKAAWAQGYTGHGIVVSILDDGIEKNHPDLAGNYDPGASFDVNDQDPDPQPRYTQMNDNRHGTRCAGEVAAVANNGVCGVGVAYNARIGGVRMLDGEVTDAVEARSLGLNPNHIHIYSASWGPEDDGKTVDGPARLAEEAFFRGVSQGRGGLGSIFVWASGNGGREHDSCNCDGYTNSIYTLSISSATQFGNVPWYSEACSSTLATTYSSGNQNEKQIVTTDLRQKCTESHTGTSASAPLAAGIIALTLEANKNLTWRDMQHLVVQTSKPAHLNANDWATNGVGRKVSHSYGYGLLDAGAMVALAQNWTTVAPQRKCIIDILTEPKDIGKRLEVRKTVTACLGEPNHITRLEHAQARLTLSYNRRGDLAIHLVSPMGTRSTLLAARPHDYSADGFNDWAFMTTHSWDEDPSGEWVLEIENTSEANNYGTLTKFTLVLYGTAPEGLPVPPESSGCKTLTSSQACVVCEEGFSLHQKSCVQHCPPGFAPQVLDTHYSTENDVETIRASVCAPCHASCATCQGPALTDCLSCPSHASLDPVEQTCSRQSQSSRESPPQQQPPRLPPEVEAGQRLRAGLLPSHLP
Insulin prom up: MIN6 insulin promoter up-regulation. actives 0.3% (n = 190,000). z-score at 5 µM. MIN6 insulin promoter-GFP reporter, high-content imaging; hits give high values. AID 1625;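 active = z-score above 3 at 5 µM with at least 500 cells counted in the well; inconclusive = wells under 500 cells, flagged as cytotoxic or low count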
* = called active by the depositor; i = inactive; ? = inconclusive; · = no result given; + = active, no number. Only some compounds are listed: those with a hit (about 1.9% of all), similar ones and a draw of the others.

SMILES	bCat nuc transl	Autophagy HCS	HSV replic up	MT stabilize HCS	Furin inh	Insulin prom up
Cc1noc(/C=C/Nc2ccc(F)cc2F)c1[N+](=O)[O-]	-2	i	i	2	-17	-0.48
CCC(NC(=O)c1ccccc1NC(=O)c1ccco1)C(=O)NNC(=O)c1ccncc1 (centres undefined)	0	·	i	·	-1	-0.21
CCOc1ccccc1NC(=O)c1ccccc1-c1nc(-c2ccccc2)no1	2	i	i	32*	-11	-1.3
CCCCn1c(=O)[nH]c2nc3cc(N)ccc3nc2c1=O	0	i	·	2	8	4.8*
COc1cccc(-n2nc(C#N)c(Cl)cc2=O)c1	-2	+	i	2	-16	-3.8
COC(=O)CCC(=O)N1CCCC(CNS(=O)(=O)c2ccc(OC)cc2)C1 (centres undefined)	-1	i	i	2	-12	-0.17
COc1ccc(NC2=NC(=S)N(c3ccccc3C)C23CCCCC3)cc1	2	i	i	2	-22	-0.17
CC(=O)c1ccc(NC(=O)c2noc3c2CCCCC3)cc1	0	i	·	2	-8	0.71
COc1ccc(C(C)=O)cc1COc1nc(C)nc2ccccc12	-2	i	i	15*	-26	-0.2
Cc1[nH]c2ccccc2c1/C=N/NC(=O)c1cccc([N+](=O)[O-])c1	-3	i	·	3	-9	-0.29
Cc1[nH]n(-c2nc(-c3ccc(Cl)cc3)cs2)c(=O)c1N=Nc1ccc(O)cc1	1	i	i	6	-14	-1.5
N#C/C(=C/c1ccc(N2CCCCCC2)o1)c1ccc(F)cc1	·	+	i	7	-18	·
CC(C)N(Cc1ccccc1)C(=O)c1ccc2nsnc2c1	-1	·	i	·	-10	·
c1ccc2c(CNCCN3CCOCC3)cccc2c1	-2	+	i	1	-21	-0.46
CCOC(=O)c1ccc(Oc2cc(C)nc(SC)n2)cc1	0	i	i	44*	6	0.15
Cc1ccc(C=Nc2ccccc2C(N)=O)s1	27	i	i	22*	-17	·
CC1CN(c2ccc([N+](=O)[O-])c(NCCOc3ccccc3)c2)CCN1 (centres undefined)	3	i	i	1	-14	-0.03
O=C(O)CNS(=O)(=O)c1ccc2c(c1)CCCC2	-1	i	i	3	-23	0.68
COc1ccc(OCCn2cc(/C(N)=N/O)c3ccccc32)cc1	4	i	i	2	-4	3.1*
COc1ccc(C2=Nn3c(nnc3-c3ccccn3)SC2)cc1	-1	i	i	52*	-19	0.04
Cc1cc(C)nc(SCc2ccc(C(=O)N/N=C/C3CCCCC3)cc2)n1	3	+	i	2	-24	-0.25
CCC(=NCCc1c(C)[nH]c2ccc(C)cc12)C1=C(O)CC(c2ccccc2)CC1=O (centres undefined)	135*	i	i	15*	-11	·
CN1c2ccsc2/C(=N/Nc2ccccc2)CS1(=O)=O	-1	+	i	7	-4	1.3
COc1cc(OC)c(C2=NOC(C(=O)NCc3ccc4c(c3)OCO4)C2)cc1Cl (centres undefined)	·	i	i	23*	-26	-1.4
Cc1ccc(Cn2c(-n3nc(C)cc3C)nc3c2c(=O)[nH]c(=O)n3C)cc1	-2	i	i	4	1	1.2
SMILES	bCat nuc transl	Autophagy HCS	HSV replic up	MT stabilize HCS	Furin inh	Insulin prom up
Nc1c(C(=O)N/N=C/c2cccnc2)oc2nc(-c3ccco3)cc(-c3ccco3)c12	9	·	i	·	-8	·
CCN(CC)CCNC(=O)c1cc2c(-c3ccc(Cl)cc3)nn(C)c2s1	·	+	i	3	-51	0.44
Cc1cc(=O)oc2cc(OCC(=O)N3c4ccccc4CC3C)ccc12 (centres undefined)	-7	i	i	51*	-15	0.85
COc1ccc(NS(=O)(=O)c2cc(S(C)(=O)=O)ccc2C)cc1	1	i	i	4	-3	0.1
COC(=O)C1=C(C)NC(C)=C(C(=O)OC)C1c1cc2cc(C)ccc2[nH]c1=O	-1	i	i	4	-10	0.97
CCCCOc1ccc(CN(C)c2ncnc(N)n2)cc1	27	i	i	23*	-19	·
Cc1nn(-c2ccccc2)c(C)c1/C=N/NC(=O)c1cc(-c2ccc(Br)s2)[nH]n1	36	i	i	22	-26	0.1
c1ccc(-c2csc(-n3cnnn3)n2)cc1	1	i	i	2	-8	3.1*
O=C1N/C(=C\c2nc3ccccc3s2)c2ccccc21	-4	·	i	·	2	-0.41
COc1cccc(CN2C(=O)[C@@H]3Cc4c([nH]c5ccccc45)C(C)(C)N3C2=O)c1	·	·	i	·	·	·
CCOC(=O)N1CCN(C(=O)CSc2nnc(-c3ccc(C(C)(C)C)cc3)o2)CC1	-3	+	i	3	-14	·
Fc1ccc(C2NCCn3cccc32)cc1 (centres undefined)	-1	i	i	4	-6	3.9*
Cc1ccc(S(=O)(=O)/N=C(/Nc2nc(C)cc(C)n2)N2CCOCC2)cc1	-6	i	i	2	-14	·
CC(C)(C)Nc1nc(Oc2ccc(=O)[nH]n2)nc(N2CCOCC2)n1	0	i	i	3	-31	0.47
Cn1cc(C(=O)N/N=C/c2cc(Br)cs2)c2ccccc21	1	·	i	·	-18	-0.21
CCCCOc1ccc(-c2cc(C(F)(F)F)c(C#N)c(SCC(=O)O)n2)cc1	1	+	i	2	-19	·
Cc1cc(NC(=O)/C(C#N)=C/c2ccc(-c3ccc(SC(F)F)cc3)o2)n(-c2ccccc2)n1	-2	+	·	2	-18	3.4*
COc1ccc2c(C#N)c3ccccn3c2c1	-2	i	i	3	-21	-0.32
CCCc1cc(C(=O)N/N=C/c2ccc(C)o2)c2ccccc2n1	48	i	i	44*	-5	0.63
COc1ccccc1Nc1nc(-c2ccc3c(c2)NC(=O)CO3)cs1	0	i	i	24*	3	-0.46
Cc1ccc(CSc2nccc(-c3c(C)nc4ccccn34)n2)cc1	55*	·	i	·	-12	·
CN(C)/C=C/C(=O)c1ccccc1	-2	·	i	·	-7	·
CCNc1ccc(Br)cc(C(=O)/C=C/c2ccc3c(c2)OCO3)c1=O	2	i	i	8	-5	0.27
COc1cc(/C=C2/S/C(=N/S(=O)(=O)Cc3ccccc3)NC2=O)c([N+](=O)[O-])cc1OC	-1	·	i	·	-7	-0.1
O=[N+]([O-])c1ccc(N/N=C\c2ccccc2OCc2ccccc2)cc1	-4	+	i	5	9	2.4
N#C/C(=C\N1CCN(Cc2ccc3c(c2)OCO3)CC1)c1nc2ccccc2s1	-5	+	i	6	7	·
Cc1cccc2sc(NC(=O)C3CCCN(S(=O)(=O)c4cccc5nonc45)C3)nc12 (centres undefined)	3	+	i	9	19	6.6*
